Key:
[1] = Octanol:water partition coefficient is evaluated; format: physicochemical
Mus musculus [2] = assay: BPI index was determined at 5 min after subcutaneous administration; format: functional
In short: (§1)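 Balb-c mice (20 ± 2 g) received a single sc injection of the ¹⁴C-labeled ester in 0.5 mL of 25% propylene glycol in water. Brain and liver were removed at 5 min, weighed and homogenized in urea/SDS/EDTA phosphate protein solvent (pH 7.6). Aliquots were counted for ¹⁴C by liquid scintillation. BPI = brain amount per g as % of liver amount per g. Mean ± SEM, n = 3.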

Mus musculus [3] = assay: Percent amount of compound was determined in liver per gram of tissue after 5 min of administration at a dose of 3-39 mg/Kg; range is 4.2-165; format: functional, organism-based
Mus musculus [4] = assay: Ability to penetrate the blood-brain barrier of mice was evaluated by measuring the brain penetration index (BPI) at dose 3-39 mg/Kg, administered subcutaneously; range is 0.04-1.81; format: functional, organism-based
Mus musculus [5] = assay: BPI index was determined at 5 min after subcutaneous administration to mice; format: functional; in short: as §1
Mus musculus [6] = assay: Ability to penetrate the blood-brain barrier of mice was evaluated by measuring the brain penetration index (BPI) at dose 67 mg/Kg, administered subcutaneously; format: functional, organism-based; in short: as §1
Mus musculus [7] = assay: Percent amount of compound was determined in liver per gram of tissue after 5 min of administration at a dose of 67 mg/kg; format: functional, organism-based; set-up: dose 67 mg/kg; in short: as §1
Mus musculus [8] = assay: Compound was evaluated for the effect on the uptake in mouse brain, at dose 78 mg/Kg (ip) after a time period of 15 min; format: functional, organism-based
In short: (§2)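 Mice received a single systemic dose (ip or sc) of ¹⁴C-labeled compound in 0.5 mL of 0.14 N saline or 25% propylene glycol/water, depending on the compound. Brain was taken at the stated time and homogenized in 8 mL of 1% SDS/6 M urea/EDTA in 0.03 M phosphate (pH 7.4). Aliquots were counted by liquid scintillation and expressed as nmol/g brain.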

Mus musculus [9] = assay: Compound was evaluated for the effect on the uptake in mouse brain, at dose 78 mg/Kg (ip) after a time period of 30 min; format: functional, organism-based; in short: as §2
Mus musculus [10] = assay: Compound was evaluated for the effect on the uptake in mouse brain, at dose 78 mg/kg (ip) after a time period of 5 min; format: functional, organism-based; set-up: dose 78 mg/kg; in short: as §2

Structure (SMILES) | K [1] | BPI (Mus musculus [2]) | Uptake (Mus musculus [3]) | Uptake (Mus musculus [4]) | BPI (Mus musculus [5]) | Uptake (Mus musculus [6]) | Uptake (Mus musculus [7]) | Uptake (Mus musculus [8]) | Uptake (Mus musculus [9]) | Uptake (Mus musculus [10])
NCCCC(=O)O [GAMMA-AMINOBUTYRIC ACID] | 0.004 | 0.96 | 4.2 nM/g | 0.04 nM/g |  |  |  |  |  | 
NCCCC(=O)OCC(O)CO.O=C(O)C(F)(F)F (stereo unspecified) | 0.01 |  |  |  | 3 | 4.8 nM/g | 157 nM/g | 14 nM/g | 16.4 nM/g | 4.8 nM/g
